Source: PubChem BioAssay (several laboratories)
Only some compounds are listed: those with a hit (about 0.97% of all), similar ones and a draw of the others.
Mdm2 ligase inh: MDM2-luciferase reporter signal enhancers, primary screen, MDM2 E3 ligase inhibitor project, cell-based, luminescence, 1536-well | cell-based MDM2 ubiquitination luciferase reporter, 2 h; 0 = plate control, 100 = twice control, blank-subtracted | signal enhancement, % at 5 µM | 0.11% of 210,000 active;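 active = signal enhancement of 30% or more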;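 also: luminescence tracks abundance of the self-degrading MDM2-luciferase fusion protein; higher signal means inhibition of MDM2 E3 ligase activity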
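Assay system: stable mammalian line carrying autodegrading MDM2–luciferase fusion reporter; Input: 2000 cells in each well; Compound dosing: single-point 5 µM; Schedule: 2 h compound exposure at 37 °C; Signal: SteadyLite luciferase luminescence after 15 min room-temperature reagent incubation; Evaluation: % luminescence enhancement versus blank-corrected plate control mean; Benchmarks: plate controls and plate blanks.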
TNF death inh: inhibitors of TNF-alpha triggered necroptosis, primary screen, cell-based, Jurkat FADD-/-, single concentration | Jurkat FADD-/- TNF necroptosis rescue, ATP luminescence, 24 h; 0 = TNF only, 100 = no-TNF cells | activation (protection from cell death), % at 10 µM | 0.068% of 220,000 active | AID 463075, 2010;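 active = activation, meaning protection from cell death, of at least 50% relative to plate controls; inactive = activation below 50%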;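 also: necroptosis triggered by 40 ng/mL TNF-alpha added together with compound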
B2AR ag: beta2AR agonists driving receptor internalization, primary screen, cell-based, FAP fluorogen, flow cytometry | Beta-2 adrenergic receptor (Homo sapiens), P07550 | Am2.2-beta2AR cells | response, % (test concentration not listed) | 0.43% of 340,000 active | AID 504454, 2011;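 active = response above a set limit, near 3 SD of response in nonfluorescent compounds, cut at about 42% in these data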
Target sequence (P07550 whole entry, looked up): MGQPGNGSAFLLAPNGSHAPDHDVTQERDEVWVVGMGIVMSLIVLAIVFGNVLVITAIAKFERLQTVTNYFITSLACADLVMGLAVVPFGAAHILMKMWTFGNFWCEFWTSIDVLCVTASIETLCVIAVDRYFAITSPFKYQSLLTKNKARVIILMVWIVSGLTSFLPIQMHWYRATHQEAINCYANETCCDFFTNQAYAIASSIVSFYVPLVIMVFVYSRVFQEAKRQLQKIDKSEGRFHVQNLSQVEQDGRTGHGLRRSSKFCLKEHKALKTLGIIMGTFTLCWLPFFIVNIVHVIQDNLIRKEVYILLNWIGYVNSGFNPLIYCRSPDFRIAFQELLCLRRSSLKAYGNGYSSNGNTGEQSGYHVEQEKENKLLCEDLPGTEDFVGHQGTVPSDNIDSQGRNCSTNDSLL
Dynein cargo inh: inhibitors of GR-EGFP nuclear translocation, primary screen, dynein cargo transport inhibitor project, imaging, high-content, 3617.4 mouse cells; test concentration mostly 20 µM; stimulated with dexamethasone, 1 µM; hits give low values; 0.47% of 220,000 active; AID 1381, 2008; z-score, hits read low;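 active = plate z-score of nuclear minus cytoplasmic receptor signal below a set negative limit, without overly bright fluorescence or cell loss, cut at about -3.5 in these data, passing the limit was not always enough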;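 also: z-score of nuclear minus cytoplasmic ring GR-EGFP intensity difference per well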
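Buffer or medium – tet-free medium with charcoal-stripped serum · Signal – automated 10x imaging of fixed Hoechst-stained cells · Also added – dexamethasone agonist, 1.0 µM final, for 30 min · Incubation – induction 48 h, compound 1 h, agonist 30 min · Read-out – GR-EGFP nuclear translocation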
L929 necroptosis: inhibitors of zVAD-triggered necroptosis, primary screen, L929 cells; L929 zVAD necroptosis rescue, ATP luminescence, 24 h; with zVAD 60 µM; viability rescue, % at 10 µM; 0.38% of 220,000 active; AID 1377, 2008;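 active = activation, scaled between plate controls, above about 75%, limit read from the data; inactive = activation under that limit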;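 also: 0% = zVAD with DMSO and 100% = DMSO alone without zVAD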
B2AR ag CP1: beta2AR agonists via receptor internalization, confirmation, cell-based, FAP fluorogen, flow cytometry, single point, cherry pick 1 | shares compounds with B2AR ag | Am2.2-beta2AR cells, FAP surface receptor; hits give low values | percent response (surface receptor), % at 10 µM | 25% of 1,100 active;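 active = surface receptor percent response at or below 58%, roughly 3 SD from nonfluorescent compounds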
B2AR FAP counter: counter-screen for beta-2AR agonists: fluorescence in Am2.2 cells | shares compounds with B2AR ag | FAP fluorogen flow cytometry, fluorescence counterscreen; hits give low values | calls only at 10 µM | 1,100 tested, under 10 active | AID 588765;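 active = percent response below a set limit in fluorescence channel 1 and below 50% in channel 8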
* = called active by the depositor; i = inactive; x = no result given.

SMILES | Mdm2 ligase inh | TNF death inh | B2AR ag | Dynein cargo inh | L929 necroptosis | B2AR ag CP1 | B2AR FAP counter
[S-]c1nnc(-c2ccc(Br)cc2)n1-c1ccccc1.[Zn+2] | x | x | -2.2 | x | x | x | x
COc1cc(/C=C/c2cccc[n+]2C)ccc1OCC(=O)Nc1ccccc1C | x | x | 4.4 | x | x | x | x
CC1CCCN(C(=O)C(C)Sc2nc(-c3ccccc3)cc(C(F)(F)F)n2)C1 (stereo unspecified) | -4.2 | 0.5 | 15.2 | 2.35 | -0.1 | 66.9 | i
Cc1ccc(-c2nnc(COc3cccc(-n4cnnn4)c3)o2)cc1 | -37.2 | 1.2 | -12.5 | -0.264 | -0.2 | x | x
O=C1CNC(=S)N1Cc1ccc(Cl)cc1 | x | x | 8.4 | x | x | x | x
CC(C)(C)c1ccc(/C=N/Nc2nncn2N)cc1 | x | x | -12.7 | x | x | x | x
COc1ccc(OC)c(S(=O)(=O)N(C)CC(=O)N2CCN(c3cccc(Cl)c3)CC2)c1 | 5.5 | -3.8 | -5.3 | 0.726 | -0.2 | 131.3 | i
O=c1[nH]c2ccccc2cc1CN(Cc1cccnc1)S(=O)(=O)c1ccc([N+](=O)[O-])cc1 | x | x | -18.1 | x | x | 150.7 | i
COC(=O)c1ccccc1S(=O)(=O)N(Cc1ccco1)Cc1cc2cc(OC)ccc2[nH]c1=O | -9.3 | -13.7 | 6.0 | -0.509 | -0.1 | x | x
O=C1/C(=C/c2cccnc2)CC/C1=C\c1cccnc1 | -2.6 | -1.6 | 0.1 | -2.52 | -0.1 | x | x
CN1C(=O)/C(=C/c2cccc([N+](=O)[O-])c2)C(=O)N1c1ccccc1 | x | x | 30.7 | x | x | x | x
O=c1[nH]c2ccccc2cc1CN(Cc1cccnc1)S(=O)(=O)c1ccc(Cl)cc1 | x | x | -9.0 | x | x | 153.2 | i
CC(C)C(=O)Nc1ccc2c(c1)C(=O)N(CCC(=O)O)C2=O | 0.9 | -1.8 | 42.7* | -0.59 | -0.2 | 104.8 | i
CC(/C=N/n1c(-c2ccc(Cl)cc2)n[nH]c1=S)=C\c1ccco1 | -13.4 | -0.2 | -13.3 | -0.366 | 2.5 | x | x
COc1ccc(-c2nnc(COc3ccc(Br)cc3C)o2)cc1 | x | x | -3.6 | x | x | 107.3 | i
Cc1cc(S(=O)(=O)N2CCOCC2)ccc1OCC(=O)Nc1ccccc1F | x | x | 11.6 | x | x | 95.3 | i
C[C@H](CO)N1C[C@H](C)[C@@H](CN(C)C)Oc2c(NS(=O)(=O)c3ccc(F)cc3)cccc2C1=O | x | x | -3.5 | x | x | x | x
COc1ccc(C(=O)CCC(=O)Nc2ccc(N3CCCCC3)cc2)cc1OC | x | x | 72.3* | x | x | 97.7 | i
O=C(NCC(c1cccs1)N1CCOCC1)c1ccccc1NS(=O)(=O)c1ccc(Cl)c([N+](=O)[O-])c1 (stereo unspecified) | -5.6 | 0.1 | 63.3* | -1.5 | 1.4 | 93.8 | i
Cc1ccc(Cn2ccc(NC(=O)c3cc4nc(-c5ccco5)cc(C(F)(F)F)n4n3)n2)cc1 | -10.4 | -0.8 | 111.8* | 1.12 | -0.1 | 7.1* | i
COc1cc(C(=O)N2CCC(C(=O)Nc3cccc(C(C)=O)c3)CC2)cc(OC)c1OC | -7.4 | 0.4 | 21.9 | -1.42 | 1.5 | x | x
COC(=O)C1=C(C)N(Cc2ccccc2)C(=NCCc2cccnc2)N[C@H]1c1ccc(Br)cc1 | x | x | 47.2* | x | x | 84.6 | i
COc1cc(/C=C2/C(=O)NN(c3cccc(F)c3)C2=O)ccc1OC(=O)c1ccco1 | 3.2 | 1.0 | 46.8* | -0.669 | 0.6 | 114.0 | i
Cc1cccc(Nc2nnc(-c3ccc(C(=O)N4C[C@H]5C[C@H](C4)c4cccc(=O)n4C5)cc3)c3ccccc23)c1 | -1.2 | -2.1 | 84.7* | -0.521 | 70.0 | 15.8* | i
CCOc1cc(-c2c(C)c(CC)nc(N)c2C#N)ccc1O | -1.8 | 0.9 | 69.0* | -0.93 | 3.3 | 103.3 | i
CC(=O)Nc1ccc(S(=O)(=O)NCCc2csc(-c3cccnc3)n2)cc1 | x | x | 83.0* | x | x | 13.4* | i
CCOc1ccccc1CNC(=O)C1CCN(c2nnc(C)c3c(C)n(-c4ccc(C)cc4)nc23)CC1 | x | x | 52.6* | x | x | 24.5* | i
